Test results reported in publication PMC4835239 (Leukemia & lymphoma, 2015).
Entries after “also recorded” stand apart in the source; their conditions may differ.

How the values were obtained:
CLL cells [1] = conditions: bortezomib; cited from earlier work
myeloma cells = conditions: bortezomib; cited from earlier work
[2] = tested on: relapsed/refractory CLL or small lymphocytic lymphoma (SLL); test: Response assessment by IWCLL 2008 criteria; format: in vivo, human; conditions: all patients
[3] = tested on: patients with relapsed/refractory CLL or small lymphocytic lymphoma (SLL); test: Phase I dose-escalation trial: toxicity assessment; format: in vivo
[4] = tested on: chymotrypsin-like proteasome activity of CLL cells; test: Proteasome activity assay in CLL cells from patient samples; format: in vivo, human
How it was run: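 Chymotrypsin-like proteasome activity was measured in CLL cells from patient whole blood with a validated commercial assay. Samples were taken at screening, pre- and post-dose day 1, pre-dose day 2, and pre- and post-dose days 8 and 9 of cycle 1. Dosing was a 30-min IV infusion, 20 mg/m2 on days 1–2, then 27, 36, 45 or 56 mg/m2 by cohort from day 8.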

CLL cells [5] = conditions: cited from earlier work
CLL = conditions: patients with CLL; cited from earlier work

O=c1c(O)c(-c2ccc(O)c(O)c2)oc2cc(O)cc(O)c12 [quercetin]
Level of quercetin required to inhibit apoptosis (CLL cells [1]): 20 μm | Level of quercetin required to inhibit apoptosis (myeloma cells): 40 μm

CC(C)C[C@H](NC(=O)[C@H](CCc1ccccc1)NC(=O)CN1CCOCC1)C(=O)N[C@@H](Cc1ccccc1)C(=O)N[C@@H](CC(C)C)C(=O)[C@@]1(C)CO1 [Carfilzomib]
Objective partial or complete responses (IWCLL 2008) [2]: No objective partial or complete responses were observed | Maximum tolerated dose (MTD) ([3]; doses up to 56 mg/m^2 twice weekly for 3 weeks of a 4 week cycle): No maximum tolerated dose of carfilzomib was identified | Dyspnea, incidence ([3]; grade 3, total n=19): 1 number of patients | Febrile neutropenia, incidence ([3]; grade 3, total n=19): 1 number of patients | Grade of electrolyte disturbances ([3]; human, in vivo): ≤ 2 grade | Infusion reaction or tumor lysis syndrome ([3]; in vivo): No patient experienced an infusion reaction or tumor lysis syndrome | Chymotrypsin-like proteasome activity ([4]; by 24 hours after dosing): partially recovered; also recorded: recovered partially | Chymotrypsin-like proteasome activity ([4]; by day 8): rebound higher than pretreatment levels; also recorded: completely | Cytotoxicity against CLL cells in vitro (CLL cells [5]): significant cytotoxicity | Effect of human serum on cytotoxic activity against CLL cells (CLL cells [5]; human versus fetal bovine serum): unaffected by human serum

CC(C)C[C@H](NC(=O)[C@H](Cc1ccccc1)NC(=O)c1cnccn1)B(O)O [bortezomib]
Objective clinical responses (CLL): no objective clinical responses
